≈ marks a conversion by molar mass, not a printed value.
How the values were obtained:
[1] = system: Acinetobacter baumannii; experiment: Antimicrobial activity against Acinetobacter baumannii BM4454 isolated from patient with urinary tract infection by E test; format: functional; details: BM4454, Urine
Method in brief: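 MIC read by E-test strip on solid medium against the multiresistant AdeABC-overexpressing urinary isolate. Strains were grown at 37°C in brain heart infusion or LB.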

[2] = system: Acinetobacter baumannii; experiment: Antimicrobial activity against Acinetobacter baumannii BM4652 expressing adeABC adeIJK double mutant isolated from patient with urinary tract infection by E test; format: functional; details: BM4652, Urine
Method in brief: (§1)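 MICs determined on solid medium (Mueller-Hinton agar) by E-test. The strains are deletion-insertion derivatives of multiresistant urinary isolate BM4454 that lack adeIJK, adeABC or both. Strains were grown at 37°C in brain heart infusion broth or agar or in LB.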

[3] = system: Acinetobacter baumannii; experiment: Antimicrobial activity against Acinetobacter baumannii BM4579 expressing deltaadeIJK genes isolated from patient with urinary tract infection by E test; format: functional; details: BM4579, Urine; method in brief: as §1
[4] = system: Acinetobacter baumannii; experiment: Antimicrobial activity against Acinetobacter baumannii BM4652 expressing adeIJK genes with pAT807 isolated from patient with urinary tract infection by E test; format: functional; details: BM4652, Urine
Method in brief: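 E-test MIC on solid medium, with 0.005 mM IPTG added to induce adeIJK carried on plasmid pAT807 in the ΔadeIJK host. Growth was at 37°C.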

[5] = system: Acinetobacter baumannii; experiment: Antimicrobial activity against Acinetobacter baumannii BM4651 expressing deltaadeABC genes isolated from patient with urinary tract infection by E test; details: BM4651, Urine
[6] = system: Acinetobacter baumannii; experiment: Antimicrobial activity against Acinetobacter baumannii BM4579 expressing adeIJK genes with pAT807 isolated from patient with urinary tract infection by E test; details: BM4579, Urine
[7] = system: Acinetobacter baumannii; experiment: Antimicrobial activity against Acinetobacter baumannii BM4454 isolated from patient with urinary tract infection by agar dilution method; format: functional; details: BM4454, Urine
Method in brief: (§2)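 MIC by agar dilution, the method used for ticarcillin and SDS. Strains were grown at 37°C in brain heart infusion or LB.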

[8] = system: Acinetobacter baumannii; experiment: Antimicrobial activity against Acinetobacter baumannii BM4652 expressing adeABC adeIJK double mutant isolated from patient with urinary tract infection by agar dilution method; format: functional; details: BM4652, Urine
Method in brief: (§3)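 MICs determined by agar dilution on Mueller-Hinton agar with 10^4 CFU/spot; this method was used for ticarcillin and SDS. The strains are ΔadeIJK or ΔadeABC ΔadeIJK deletion-insertion derivatives of urinary isolate BM4454, grown at 37°C in brain heart infusion or LB medium.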

[9] = system: Acinetobacter baumannii; experiment: Antimicrobial activity against Acinetobacter baumannii BM4652 expressing adeIJK genes with pAT807 isolated from patient with urinary tract infection by agar dilution method; format: functional; details: BM4652, Urine
Method in brief: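 Agar-dilution MIC (ticarcillin, SDS), with 0.005 mM IPTG added to induce plasmid pAT807-borne adeIJK in the ΔadeIJK background. Growth was at 37°C.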

[10] = system: Acinetobacter baumannii; experiment: Antimicrobial activity against Acinetobacter baumannii BM4579 expressing deltaadeIJK genes isolated from patient with urinary tract infection by agar dilution method; format: functional; details: BM4579, Urine; method in brief: as §3
[11] = system: Acinetobacter baumannii; experiment: Antimicrobial activity against Acinetobacter baumannii BM4579 expressing adeIJK genes with pAT807 isolated from patient with urinary tract infection by E test; format: functional; details: BM4579, Urine, in the assay text read “agar dilution method” for “E test”
[12] = system: Acinetobacter baumannii; experiment: Antimicrobial activity against Acinetobacter baumannii BM4651 expressing deltaadeIJK genes isolated from patient with urinary tract infection by agar dilution method; format: functional; details: BM4651, Urine, in the assay text read “deltaadeABC” for “deltaadeIJK”; method in brief: as §2

Compound | MIC [1] [µg/mL] | MIC [2] [µg/mL] | MIC [3] [µg/mL] | MIC [4] [µg/mL] | MIC [5] [µg/mL] | MIC [6] [µg/mL] | MIC [7] [µg/mL] | MIC [8] [µg/mL] | MIC [9] [µg/mL] | MIC [10] [µg/mL] | MIC [11] [µg/mL] | MIC [12] [µg/mL]
C[C@H]1COc2c(N3CCN(C)CC3)c(F)cc3c(=O)c(C(=O)O)cn1c23.C[C@H]1COc2c(N3CCN(C)CC3)c(F)cc3c(=O)c(C(=O)O)cn1c23.O [LEVOFLOXACIN] | 12 | 0.38 | 6 | 2 | 3 |  |  |  |  |  |  | 
CC[C@H]1OC(=O)[C@H](C)[C@@H](O[C@H]2C[C@@](C)(OC)[C@@H](O)[C@H](C)O2)[C@H](C)[C@@H](O[C@@H]2O[C@H](C)C[C@H](N(C)C)[C@H]2O)[C@](C)(O)C[C@@H](C)CN(C)[C@H](C)[C@@H](O)[C@]1(C)O [AZITHROMYCIN] | 96 (≈ 128 µM) | 1.5 (≈ 2 µM) | 96 (≈ 128 µM) | 24 (≈ 32 µM) | 1.5 (≈ 2 µM) | 96 (≈ 128 µM) |  |  |  |  |  | 
C[C@@H](O)[C@H]1C(=O)N2C(C(=O)O)=C(SCCNC=N)C[C@H]12 [IMIPENEM ANHYDROUS] | 0.5 (≈ 1.67 µM) | 0.25 (≈ 0.835 µM) | 0.25 (≈ 0.835 µM) | 96 (≈ 321 µM) | 0.5 (≈ 1.67 µM) | 0.25 (≈ 0.835 µM) |  |  |  |  |  | 
CCn1cc(C(=O)O)c(=O)c2cc(F)c(N3CCN(C)CC3)cc21 [PEFLOXACIN] | 48 (≈ 144 µM) | 4 (≈ 12 µM) | 24 (≈ 72 µM) | 12 (≈ 36 µM) | 24 (≈ 72 µM) | 48 (≈ 144 µM) |  |  |  |  |  | 
CC1(C)S[C@@H]2[C@H](NC(=O)[C@H](C(=O)O)c3ccsc3)C(=O)N2[C@H]1C(=O)O [TICARCILLIN] |  |  |  |  |  |  | 8 (≈ 20.8 µM) | 1 (≈ 2.6 µM) | > 256 | 1 (≈ 2.6 µM) | > 256 | 8 (≈ 20.8 µM)
COc1c(N2C[C@@H]3CCCN[C@@H]3C2)c(F)cc2c(=O)c(C(=O)O)cn(C3CC3)c12 [MOXIFLOXACIN] | 12 (≈ 29.9 µM) | 0.5 (≈ 1.25 µM) | 12 (≈ 29.9 µM) |  | 3 (≈ 7.47 µM) | 16 (≈ 39.9 µM) |  |  |  |  |  | 
CN(C)[C@@H]1C(O)=C(C(N)=O)C(=O)[C@@]2(O)C(O)=C3C(=O)c4c(O)cccc4[C@@](C)(O)[C@H]3C[C@@H]12 [TETRACYCLINE] | 48 (≈ 108 µM) | 0.5 (≈ 1.13 µM) | 4 (≈ 9 µM) | 0.75 (≈ 1.69 µM) | 8 (≈ 18 µM) | 6 (≈ 13.5 µM) |  |  |  |  |  | 
CO[C@H]1/C=C/O[C@@]2(C)Oc3c(C)c(O)c4c(O)c(c(/C=N/N5CCN(C)CC5)c(O)c4c3C2=O)NC(=O)/C(C)=C\C=C\[C@H](C)[C@H](O)[C@@H](C)[C@@H](O)[C@@H](C)[C@H](OC(C)=O)[C@@H]1C [RIFAMPIN] | 4 (≈ 4.86 µM) | 2 (≈ 2.43 µM) | 2 (≈ 2.43 µM) | 1.5 (≈ 1.82 µM) | 4 (≈ 4.86 µM) | 2 (≈ 2.43 µM) |  |  |  |  |  | 
CN(C)c1ccc(O)c2c1C[C@H]1C[C@H]3[C@H](N(C)C)C(O)=C(C(N)=O)C(=O)[C@@]3(O)C(O)=C1C2=O [MINOCYCLINE] | 1.5 (≈ 3.28 µM) | 0.064 (≈ 0.14 µM) | 0.25 (≈ 0.546 µM) | 0.75 (≈ 1.64 µM) | 0.5 (≈ 1.09 µM) | 1 (≈ 2.19 µM) |  |  |  |  |  | 
O=C(N[C@H](CO)[C@H](O)c1ccc([N+](=O)[O-])cc1)C(Cl)Cl [CHLORAMPHENICOL] | 256 (≈ 792 µM) | 16 (≈ 49.5 µM) | 64 (≈ 198 µM) | 6 (≈ 18.6 µM) | 128 (≈ 396 µM) | 96 (≈ 297 µM) |  |  |  |  |  | 
CC[C@H]1OC(=O)[C@H](C)[C@@H](O[C@H]2C[C@@](C)(OC)[C@@H](O)[C@H](C)O2)[C@H](C)[C@@H](O[C@@H]2O[C@H](C)C[C@H](N(C)C)[C@H]2O)[C@](C)(O)C[C@@H](C)C(=O)[C@H](C)[C@@H](O)[C@]1(C)O [ERYTHROMYCIN] | 12 (≈ 16.4 µM) | 1.5 (≈ 2.04 µM) | 8 (≈ 10.9 µM) | 3 (≈ 4.09 µM) | 4 (≈ 5.45 µM) | 12 (≈ 16.4 µM) |  |  |  |  |  | 
CN(C)c1cc(NC(=O)CNC(C)(C)C)c(O)c2c1C[C@H]1C[C@H]3[C@H](N(C)C)C(O)=C(C(N)=O)C(=O)[C@@]3(O)C(O)=C1C2=O [TIGECYCLINE] | 4 (≈ 6.83 µM) | 0.047 (≈ 0.0803 µM) | 1.5 (≈ 2.56 µM) | 3 (≈ 5.12 µM) | 0.5 (≈ 0.854 µM) | 2 (≈ 3.41 µM) |  |  |  |  |  | 
CCC[C@@H]1C[C@@H](C(=O)N[C@@H]([C@H]2O[C@H](SC)[C@H](O)[C@@H](O)[C@H]2O)[C@H](C)Cl)N(C)C1 [CLINDAMYCIN] | > 256 | 2 (≈ 4.71 µM) | 48 (≈ 113 µM) | 2 (≈ 4.71 µM) | > 256 | 48 (≈ 113 µM) |  |  |  |  |  | 
CO/N=C(\C(=O)N[C@@H]1C(=O)N2C(C(=O)O)=C(COC(C)=O)CS[C@H]12)c1csc(N)n1 [CEFOTAXIME] | 8 (≈ 17.6 µM) | 1.5 (≈ 3.29 µM) | 1.5 (≈ 3.29 µM) | 0.25 (≈ 0.549 µM) | 8 (≈ 17.6 µM) | 3 (≈ 6.59 µM) |  |  |  |  |  | 

— ChEMBL document CHEMBL1152472, “AdeIJK, a resistance-nodulation-cell division pump effluxing multiple antibiotics in Acinetobacter baumannii” (2008)
